Converted amounts (≈) assume the structure as drawn. Bridge positions count the residues as written; N and C are the ends. Peptide text beside a SMILES is read from it.
How the values were obtained:
NOD mice = details: intense, short-term treatment, ref [20]; cited from earlier work
ldlr^−/− mice [1] = experiment: Atherosclerotic lesions in the aortic root; assay type: in vivo, mouse (B6.129S7-Ldlrtm1Her/J, female); details: 0.4 mg/mouse i.p. 3 times daily, 4 weeks; n=5/group
Procedure, shortened: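 Female ldlr−/− mice aged 6 weeks were fed a Western diet (21% milk fat, 0.15% cholesterol) and given peptide i.p. (0.4 or 0.7 mg in 200 μL saline every 8 or 12 h), with saline controls. Mice were saline-perfused and hearts OCT-frozen. Every other 10-μm aortic sinus section was taken (15 sections, 300 μm), baked overnight at 55°C and stained with Oil-red-O/hematoxylin. Lesion area, excluding the internal elastic lamina, was averaged per mouse.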

SREBP1 [2] = experiment: SREBP1 protein in liver extracts of treated mice; assay type: in vivo, mouse (ldlr^−/−); details: Western diet, osmotic pump, vs saline; P<0.05; 8 weeks in Figure 6
[3] = Blood cell counts, blood chemistries and overt signs of toxicity; assay type: in vivo, mouse (ldlr^−/−)
Procedure, shortened: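 Western diet-fed ldlr−/− mice, treated or saline controls. Complete blood counts were run by a clinical hematology laboratory, and lymphocyte subsets were measured by flow cytometry.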

SREBP2 [4] = experiment: SREBP2 protein in liver extracts of treated mice; assay type: in vivo, mouse (ldlr^−/−); details: Western diet, osmotic pump, vs saline; P<0.05; 8 weeks in Figure 6
[5] = liver, spleen, pancreas, and lungs, ref not given; cited from earlier work
HDAC3 = HDAC3 in liver nuclear extracts; assay type: in vivo, mouse (ldlr^−/−); details: 8 weeks, osmotic pump, vs saline; 5 mice/group
Procedure, shortened: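 Liver nuclear extracts came from Western diet-fed ldlr−/− mice after 8 weeks of subcutaneous osmotic pump dosing (10 mg in 100 μL water) or saline; phosphatase inhibitors were added. HDAC3 was immunoblotted and expressed as a ratio to β-actin. Groups were compared by Mann–Whitney test.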

SREBP1 [6] = experiment: SREBP1 nuclear translocation in sterol-depleted HepG2 cells; assay type: cell-based, human (HepG2 cells)
Procedure, shortened: (§1)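 HepG2 cells were sterol-depleted with hydroxypropyl-β-cyclodextrin for 15 min and rinsed. They were then incubated 2 h in DMEM/5% delipidized FBS with 10 μmol/L MG132 and 0, 10 or 30 μmol/L test compound. Nuclear and cytosolic extracts were immunoblotted for SREBPs, normalized to Lamin A/C or B (nuclear) or GAPDH/β-actin (cytosolic). Percent inhibition of nuclear translocation comes from ≥3 independent experiments.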

NFκB RelA (p65) = experiment: Immunoblot of phosphorylated NFκB RelA in liver extracts of treated mice; assay type: in vivo, mouse (ldlr^−/−); details: 8 weeks, Western diet, osmotic pump, vs saline; relative ratio to total RelA
ChREBP = experiment: Glucose-induced nuclear translocation of ChREBP in HepG2 cells; assay type: cell-based, human (HepG2 cells); details: 30 μmol/L, 24 hours; 25 mmol/L glucose + 100 nmol/L insulin after starvation; 3 experiments; P<0.05
Procedure, shortened: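 HepG2 cells (kept in DMEM/10% FBS) were starved 24 h in DMEM with 5.5 mmol/L glucose. They were refed 25 mmol/L glucose plus 100 nmol/L insulin, with or without 30 μmol/L test compound, for 24 h. Nuclear and cytosolic extracts were prepared with phosphatase inhibitors and immunoblotted for ChREBP, with lamin loading controls for nuclear fractions.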

Solubility = assay type: physicochemical; details: method not given
ldlr^−/− mice [7] = assay type: in vivo, mouse (B6.129S7-Ldlrtm1Her/J, female); details: 4 weeks, Western diet, osmotic pump, vs saline
Procedure, shortened: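 Female ldlr−/− mice on a Western diet received peptide by subcutaneous osmotic pump (10 mg in 100 μL water) or saline. After an overnight fast, plasma cholesterol, triglycerides and glucose were measured at 1, 4 and 8 weeks, using a separate group of animals at each time.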

SREBP2 [8] = experiment: SREBP2 nuclear translocation in sterol-depleted HepG2 cells; assay type: cell-based, human (HepG2 cells); details: 2 hours after HPCD
Procedure, shortened: as §1

[9] = system: microbial and autoimmune inflammation; details: ref [29]; cited from earlier work
GAPDH [10] = experiment: Pull-down assay, control protein, HepG2 extract; assay type: binding, human (HepG2 cells); details: biotinylated peptide, HepG2 whole-cell extract; immunoblot
Procedure, shortened: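 HepG2 cells were serum-starved overnight in DMEM/1% FBS and lysed in binding buffer (10 mmol/L HEPES pH 7.9, 150 mmol/L NaCl, 0.1% NP-40, protease inhibitors). Biotinylated peptide (10 nmol) was incubated with 1.5 mg extract overnight at 4°C. After clearing at 16 000g, it was captured on Neutravidin beads for 4 h. Beads were washed, boiled in SDS buffer and immunoblotted for importins and GAPDH.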

GAPDH [11] = experiment: Pull-down assay, nonspecific control protein, Jurkat extract; assay type: binding, human (Jurkat T cells); details: biotinylated peptide, Jurkat whole-cell extract; immunoblot
NPC1L1 = NPC1L1 protein in whole-cell liver extracts; assay type: in vivo, mouse (ldlr^−/−); details: 8 weeks, osmotic pump, vs saline; ratio to β actin; 4 mice/group; P<0.05
[12] = system: SREBP1 and SREBP2 and their target gene transcripts; experiment: Quantitative PCR of SREBP and target gene transcripts in liver; assay type: in vivo, mouse (ldlr^−/−); details: osmotic pump, vs saline, n=5; for hmgcr (HMG-CoA reductase) mRNA in liver: P<0.005
Procedure, shortened: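 Total liver RNA from Western diet-fed ldlr−/− mice, given peptide or saline by osmotic pump for 4 or 8 weeks, was reverse-transcribed. Transcripts were quantified by real-time PCR with TaqMan probes, using 18S […] as the invariant control.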

[13] = ldlr^−/− mice fed a Western diet

In the case of `CSCC[C@@H]1NC(=O)[C@H](CC(C)C)NC(=O)[C@H](CCCCN)NC(=O)[C@H](CCC(N)=O)NC(=O)[C@H](CCCNC(=N)N)NC(=O)[C@H](CCCCN)NC(=O)[C@H](CCCNC(=N)N)NC(=O)[C@H](CCC(N)=O)NC(=O)[C@H](C(C)C)NC(=O)[C@@H](NC(=O)[C@@H]2CCCN2C(=O)[C@H](C)NC(=O)[C@H](CC(C)C)NC(=O)[C@H](CC(C)C)NC(=O)[C@H](C)NC(=O)[C@H](CC(C)C)NC(=O)[C@H](CC(C)C)NC(=O)[C@@H](NC(=O)[C@H](C)NC(=O)[C@@H]2CCCN2C(=O)[C@H](CC(C)C)NC(=O)[C@H](CC(C)C)NC(=O)[C@H](C)NC(=O)[C@@H](NC(=O)[C@H](C)NC(=O)[C@H](C)N)C(C)C)C(C)C)CSSC[C@@H](C(=O)O)NC(=O)[C@@H]2CCCN2C1=O` [cSN50.1] (H-AAVALLPAVLLALLAPCVQRKRQKLMPC-OH; disulfide 17-28), the “suppression of diabetes, duration” value (NOD mice) is listed as 1 year, the “protection from atherosclerosis, lower dose” value (ldlr^−/− mice [1]) is listed as “not protected” and the “nuclear SREBP1 protein in liver” value (SREBP1 [2]) is listed as “reduced”. The “precursor SREBP1 protein in liver” value (SREBP1 [2]) was “reduced”, the “blood cell populations and blood chemistries” value ([3]; 8 weeks of treatment, other than changes shown, vs control animals) was “did not reveal any significant changes” and the blood chemistries [3, 13] was “normal blood chemistries”. For the same compound, the “red blood cells, white blood cells, major lymphocyte subsets, blood platelets” value [3, 13] was “no changes”, the other side effects ([3]; subcutaneous osmotic pumps, 8 weeks) was “no other side effects were observed” and the “nuclear SREBP2 protein in liver” value (SREBP2 [4]) was “reduced”. The “precursor SREBP2 protein in liver” value (SREBP2 [4]) was “reduced”, the “delivery to blood cells and organs” value [5] was “easily delivered” and the “HDAC3 nuclear content in liver” value (HDAC3) was “not significantly changed”. For the same compound, the “precursor pSREBP1 in cytosolic fraction” value (SREBP1 [6]; 30 μmol/L, 2 hours after HPCD, 4 experiments) was “remained unchanged”, the “nSREBP1 in cytosolic fraction” value (SREBP1 [6]; 30 μmol/L, 2 hours after HPCD, 4 experiments, P<0.05) was “significantly more” and the “processing of SREBP precursors to nuclear (mature) forms, SREBP1” value (SREBP1 [6]; 2 hours after HPCD, cytosolic fraction) was “unaffected”. For the same compound, the “further reduction of nuclear nSREBP1 at 30 μmol/L” value (SREBP1 [6]; gradual sterol depletion, 24 hours, 30 vs 10 μmol/L) was “did not further reduce nSREBP1 in the nucleus by a significant amount”, the “completeness of SREBP nuclear transport inhibition” value (SREBP1 [6]; rapid and gradual sterol depletion protocols, HepG2) was “did not completely reduce nuclear transport of SREBPs” and the “concentration dependence of nSREBP1 nuclear reduction” value (SREBP1 [6]; rapid depletion with HPCD, 2 hours, 0, 10 or 30 μmol/L) was “concentration dependent”. The “phosphorylated NFκB RelA (p65) in cytosolic and nuclear fractions of liver cells” value (NFκB RelA (p65)) was “significantly reduced”, the “attenuation of nuclear accumulation of ChREBP” value (ChREBP) was “≈ 50%” and the solubility (Solubility) was 100 mg/mL (≈ 33.5 mM). The “plasma ALT (alanine transaminase)” value (ldlr^−/− mice [7]) was “significantly reduced”, the “plasma AST (aspartate transaminase)” value (ldlr^−/− mice [7]) was “significantly reduced” and the “nSREBP2 in cytosolic fraction” value (SREBP2 [8]; 30 μmol/L, 3 experiments) was “not significantly increased”. The “precursor pSREBP2 in cytosolic fraction” value (SREBP2 [8]; 30 μmol/L, 3 experiments) was “remained unchanged”, the “processing of SREBP precursors to nuclear (mature) forms, SREBP2” value (SREBP2 [8]; cytosolic fraction) was “unaffected” and the “biomarkers (liver transaminases) in other models of liver inflammation” value [9] was “significantly reduced”. The “interaction with GAPDH” value (GAPDH [10]) was “not with the control protein, GAPDH”, the “interaction with GAPDH” value (GAPDH [11]) was “not with the nonspecific cytoplasmic control protein GAPDH” and the “NPC1L1 protein in liver” value (NPC1L1) was “significant NTM‐induced reduction”. For the same compound, the “abcg5 transcripts in liver” value ([12]; 4 and 8 weeks) was “not reduced”, the “abcg8 transcripts in liver” value ([12]; 4 and 8 weeks) was “not reduced” and the “hmgcr (HMG-CoA reductase) mRNA in liver” value ([12]; 4 weeks) was “significantly decreased expression”. The “srebf1 (SREBP1) transcripts in liver” value ([12]; 4 weeks, P<0.05) was “reduced”, the “hmgcr (HMG-CoA reductase) mRNA in liver” value ([12]; 8 weeks) was “significantly decreased expression” and the “acly (ATP citrate lyase) transcripts in liver” value ([12]; 8 weeks, P<0.05) was “significantly reduced”. The “fasn1 (fatty acid synthase-1) transcripts in liver” value ([12]; 8 weeks, P<0.05) was “significantly reduced”, the “srebf1 (SREBP1) transcripts in liver” value ([12]; 8 weeks, P<0.05) was “reduced” and the “srebf2 (SREBP2) transcripts in liver” value ([12]; 8 weeks, P<0.05) was “reduced”.
